# ChEMBL document CHEMBL1137283, “Synthesis and biological evaluation of heterocycle containing adamantane 11beta-HSD1 inhibitors” (Bioorg Med Chem Lett, 2006)
# Experiments:
# [1] = biological target: 11-beta-hydroxysteroid dehydrogenase 1 (Mus musculus, UniProt P50172); assay: Inhibition of mouse 11beta-HSD1 expressed in Escherichia coli
# Method in brief: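 Reductase-direction SPA. Total cortisone was 175 nM, including 75 nM ³H-cortisone, with NADPH cofactor in 50 mM Tris–HCl pH 7.2 and 1 mM EDTA. An NADPH regeneration system (1 mM G-6-P, 1 U/mL G-6-PDH) was included. Final enzyme was 0.015 mg/mL, keeping substrate consumption below 25%. The reaction ran 30 min at room temperature. ³H-cortisol was captured by anti-cortisol mAb and anti-mouse SPA beads, then scintillation-counted. IC50 came from % inhibition versus an uninhibited control, as the mean of two experiments.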
# [2] = biological target: T1, 11-beta-hydroxysteroid dehydrogenase type 2 (Mus musculus, UniProt P51661); assay: Inhibition of mouse 11beta-HSD2
# T1 sequence (P51661 whole entry): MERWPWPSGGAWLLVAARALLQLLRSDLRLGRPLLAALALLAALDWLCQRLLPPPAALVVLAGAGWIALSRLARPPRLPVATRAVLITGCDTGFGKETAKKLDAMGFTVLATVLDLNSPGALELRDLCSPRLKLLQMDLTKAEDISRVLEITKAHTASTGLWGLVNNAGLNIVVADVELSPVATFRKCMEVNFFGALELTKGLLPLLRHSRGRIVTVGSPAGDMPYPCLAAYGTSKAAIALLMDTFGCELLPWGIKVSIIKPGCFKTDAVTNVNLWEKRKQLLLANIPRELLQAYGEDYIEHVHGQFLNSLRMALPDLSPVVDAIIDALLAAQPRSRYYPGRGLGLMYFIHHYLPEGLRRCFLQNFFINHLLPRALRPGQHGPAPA
# [3] = Stability in mouse liver microsomes after 30 min; assay type: ADME, Microsome; details: read-out: Stability
# Method in brief: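 Compounds were incubated 30 min with mouse liver microsomes; the result is expressed as % parent remaining.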
# [4] = biological target: 11-beta-hydroxysteroid dehydrogenase 1 (Mus musculus) (UniProt P50172); assay: Inhibition of DIO mouse liver 11beta-HSD1 at 30 mg/kg 7 hrs post dose; assay type: organism-based; design: dose 30 mg/kg
# Method in brief: (§1)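 DIO mice received one oral 30 mpk dose in 1% Tween 80 / 0.2% hydroxypropyl methylcellulose, 3 mice per point. Liver, epididymal fat and brain were excised at 7 or 16 h, weighed, minced in about 5 volumes PBS and given cortisone at 10 final. Incubation was at 37 °C, 5% CO₂: liver 20 min, fat and brain 3 h. Cortisol was read by LC-MS; % inhibition is versus the vehicle group.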
# [5] = biological target: 11-beta-hydroxysteroid dehydrogenase 1 (Mus musculus) (UniProt P50172); assay: Inhibition of DIO mouse liver 11beta-HSD1 at 30 mg/kg 16 hrs post dose; assay type: organism-based; design: dose 30 mg/kg; method in brief: as §1
# [6] = biological target: 11-beta-hydroxysteroid dehydrogenase 1 (Mus musculus) (UniProt P50172); assay: Inhibition of DIO mouse adipose tissue 11beta-HSD1 at 30 mg/kg 7 hrs post dose; assay type: organism-based; design: dose 30 mg/kg; method in brief: as §1
# [7] = biological target: 11-beta-hydroxysteroid dehydrogenase 1 (Mus musculus) (UniProt P50172); assay: Inhibition of DIO mouse adipose tissue 11beta-HSD1 at 30 mg/kg 16 hrs post dose; assay type: organism-based; design: dose 30 mg/kg; method in brief: as §1
# [8] = biological target: T2, 11-beta-hydroxysteroid dehydrogenase 1 (Homo sapiens, UniProt P28845); assay: Inhibition of human 11beta-HSD1 expressed in Escherichia coli
# [9] = biological target: T3, 11-beta-hydroxysteroid dehydrogenase type 2 (Homo sapiens, UniProt P80365); assay: Inhibition of human 11beta-HSD2
# T3 sequence (P80365 whole entry): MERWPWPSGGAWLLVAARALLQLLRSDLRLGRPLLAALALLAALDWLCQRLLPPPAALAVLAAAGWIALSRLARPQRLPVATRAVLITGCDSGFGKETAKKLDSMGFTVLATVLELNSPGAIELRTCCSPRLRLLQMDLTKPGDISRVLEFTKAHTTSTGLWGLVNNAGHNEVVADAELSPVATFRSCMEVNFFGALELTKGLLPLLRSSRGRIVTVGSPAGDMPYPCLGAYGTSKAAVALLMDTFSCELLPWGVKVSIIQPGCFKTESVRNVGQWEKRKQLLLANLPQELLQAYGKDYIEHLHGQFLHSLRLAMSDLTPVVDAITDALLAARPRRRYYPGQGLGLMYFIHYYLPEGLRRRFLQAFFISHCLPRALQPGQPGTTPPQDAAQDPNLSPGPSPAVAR
# [10] = biological target: T2, 11-beta-hydroxysteroid dehydrogenase 1; assay: Inhibition of human 11beta-HSD1 expressed in HEK293 cells; assay type: cell-based
# [11] = biological target: 11-beta-hydroxysteroid dehydrogenase 1 (Mus musculus) (UniProt P50172); assay: Inhibition of DIO mouse brain 11beta-HSD1 at 30 mg/kg 7 hrs post dose; assay type: organism-based; design: dose 30 mg/kg; method in brief: as §1
# [12] = biological target: 11-beta-hydroxysteroid dehydrogenase 1 (Mus musculus) (UniProt P50172); assay: Inhibition of DIO mouse brain 11beta-HSD1 at 30 mg/kg 16 hrs post dose; assay type: organism-based; design: dose 30 mg/kg; method in brief: as §1
# [13] = Plasma clearance in mouse at 10 mg/kg; assay type: ADME, organism-based; design: dose 10 mg/kg
# Method in brief: (§2)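 Mouse PK: single 10 mg/kg doses given intravenously and orally; the parameters were calculated from these dosings.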
# [14] = Half life in mouse plasma at 10 mg/kg; assay type: ADME, organism-based; design: dose 10 mg/kg; method in brief: as §2
# [15] = Bioavailability in mouse plasma at 10 mg/kg; assay type: ADME, organism-based; method in brief: as §2
# T2 sequence (P28845 whole entry): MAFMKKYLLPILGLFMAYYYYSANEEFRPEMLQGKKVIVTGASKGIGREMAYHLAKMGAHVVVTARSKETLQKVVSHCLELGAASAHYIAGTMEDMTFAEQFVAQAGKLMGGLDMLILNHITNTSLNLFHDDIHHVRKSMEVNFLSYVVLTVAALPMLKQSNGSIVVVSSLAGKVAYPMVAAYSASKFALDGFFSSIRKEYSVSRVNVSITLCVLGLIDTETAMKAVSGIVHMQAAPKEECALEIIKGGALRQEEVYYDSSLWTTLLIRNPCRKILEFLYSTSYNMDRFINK
# Chain of 11-beta-hydroxysteroid dehydrogenase 1 (Mus musculus, UniProt P50172) (P50172 whole entry): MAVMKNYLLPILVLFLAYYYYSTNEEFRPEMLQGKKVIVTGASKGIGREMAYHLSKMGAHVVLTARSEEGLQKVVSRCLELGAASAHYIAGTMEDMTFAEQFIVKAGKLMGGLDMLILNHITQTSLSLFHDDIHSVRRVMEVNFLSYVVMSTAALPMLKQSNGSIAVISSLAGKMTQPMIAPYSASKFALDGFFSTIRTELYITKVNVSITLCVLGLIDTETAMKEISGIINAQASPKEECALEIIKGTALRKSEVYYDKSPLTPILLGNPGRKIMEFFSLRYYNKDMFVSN
# Chain of 11-beta-hydroxysteroid dehydrogenase 1 (Mus musculus) (P50172 whole entry, looked up): as the sequence (P50172 whole entry) above
structure (smiles),measurement,setting,value
CC(C)(Oc1ccc(Br)cn1)C(=O)N[C@H]1C2C[C@@H]3C[C@H]1C[C@@](CC(N)=O)(C2)C3,IC50,[1],4 nM
same,IC50,[2],> 100000 nM
same,remaining at 0.5 h,[3],87%
same,inhibition,[4],57%
same,inhibition,[5],0%
same,inhibition,[6],47%
same,inhibition,[7],23%
CC(C)(Oc1ccc(Cl)cc1)C(=O)N[C@H]1C2C[C@@H]3C[C@H]1C[C@@](Cc1nnn[nH]1)(C2)C3,IC50,[8],41 nM
same,IC50,[9],> 100000 nM
same,IC50,[1],87 nM
same,IC50,[2],7000 nM
same,IC50,[10],119 nM
same,remaining at 0.5 h,[3],79%
same,inhibition,[4],62%
same,inhibition,[5],37%
same,inhibition,[11],11%
same,inhibition,[12],9%
same,inhibition,[6],17%
same,inhibition,[7],20%
same,clearance,[13],20 mL/min/kg
same,half-life,[14],2.3 h
same,bioavailability,[15],39.7%
CC(C)(C(=O)N[C@H]1C2C[C@@H]3C[C@H]1C[C@@](CC(N)=O)(C2)C3)c1ccc(C#N)cn1,IC50,[8],14 nM
same,IC50,[9],> 100000 nM
same,IC50,[1],65 nM
same,IC50,[2],15000 nM
same,IC50,[10],165 nM
same,remaining at 0.5 h,[3],100%
CC(C)(Oc1ccc(Cl)cc1)C(=O)N[C@H]1C2C[C@@H]3C[C@H]1C[C@@](c1noc(=O)[nH]1)(C2)C3,IC50,[1],101 nM
same,IC50,[2],100000 nM
CC(C)(Oc1ccc(N2CCOCC2)cn1)C(=O)N[C@H]1C2C[C@@H]3C[C@H]1C[C@@](CC(N)=O)(C2)C3,IC50,[8],44 nM
same,IC50,[9],> 100000 nM
same,IC50,[1],51 nM
same,IC50,[2],> 100000 nM
same,IC50,[10],444 nM
same,remaining at 0.5 h,[3],89%
CC(C)(Oc1ccc(Cl)cc1)C(=O)N[C@H]1C2C[C@@H]3C[C@H]1C[C@@](CC(=O)O)(C2)C3,IC50,[1],92 nM
same,IC50,[2],20700 nM
same,remaining at 0.5 h,[3],94%
same,inhibition,[4],40%
same,inhibition,[5],0%
same,inhibition,[6],70%
same,inhibition,[7],35%
same,clearance,[13],3.33 mL/min/kg
same,half-life,[14],2 h
same,bioavailability,[15],96.1%
CNc1ccc(C(C)(C)C(=O)N[C@H]2C3C[C@@H]4C[C@H]2C[C@@](CC(N)=O)(C3)C4)cn1,IC50,[8],29 nM
same,IC50,[9],> 100000 nM
same,IC50,[1],310 nM
same,IC50,[2],> 100000 nM
same,IC50,[10],246 nM
same,remaining at 0.5 h,[3],83%
CC(C)(Oc1ccc(Cl)cc1)C(=O)N[C@H]1C2C[C@@H]3C[C@H]1C[C@@](c1nc(C#N)c(N)o1)(C2)C3,IC50,[8],146 nM
same,IC50,[9],> 100000 nM
same,IC50,[1],205 nM
same,IC50,[2],50000 nM
same,IC50,[10],306 nM
same,remaining at 0.5 h,[3],25%
CC(C)(Oc1ccc(-n2cccn2)cn1)C(=O)N[C@H]1C2C[C@@H]3C[C@H]1C[C@@](CC(N)=O)(C2)C3,IC50,[8],5 nM
same,IC50,[9],> 100000 nM
same,IC50,[1],11 nM
same,IC50,[2],> 100000 nM
same,IC50,[10],38 nM
same,remaining at 0.5 h,[3],83%
CC(C)(Oc1ccc(Cl)cc1)C(=O)N[C@H]1C2C[C@@H]3C[C@H]1C[C@@](c1ccno1)(C2)C3,IC50,[1],71 nM
same,remaining at 0.5 h,[3],30%
CC(C)(Oc1ccc(Cl)cc1)C(=O)N[C@H]1C2C[C@@H]3C[C@H]1C[C@@](c1ncc[nH]1)(C2)C3,IC50,[1],11 nM
same,remaining at 0.5 h,[3],3%
CC(C)(Oc1ccc(Cl)cc1)C(=O)N[C@H]1C2C[C@@H]3C[C@H]1C[C@@](/C(N)=N/O)(C2)C3,IC50,[1],26 nM
same,IC50,[2],> 100000 nM
same,remaining at 0.5 h,[3],64%
same,inhibition,[4],89%
same,inhibition,[5],84%
same,inhibition,[11],85%
same,inhibition,[12],79%
same,inhibition,[6],92%
same,inhibition,[7],67%
same,clearance,[13],76.7 mL/min/kg
same,half-life,[14],0.4 h
same,bioavailability,[15],61.6%
CN1CCN(c2ccc(OC(C)(C)C(=O)N[C@H]3C4C[C@@H]5C[C@H]3C[C@@](CC(N)=O)(C4)C5)nc2)CC1,IC50,[8],185 nM
same,IC50,[9],> 100000 nM
same,IC50,[1],519 nM
same,IC50,[2],> 100000 nM
same,IC50,[10],> 10000 nM
CC(C)(Oc1ccc(Cl)cc1)C(=O)N[C@H]1C2C[C@@H]3C[C@H]1C[C@@](CCC(=O)O)(C2)C3,IC50,[1],74 nM
same,IC50,[2],28000 nM
same,remaining at 0.5 h,[3],78%
same,inhibition,[4],99%
same,inhibition,[5],93%
same,inhibition,[11],67%
same,inhibition,[12],18%
same,inhibition,[6],50%
same,inhibition,[7],23%
same,clearance,[13],13.3 mL/min/kg
same,half-life,[14],2.6 h
same,bioavailability,[15],86.3%
CC(C)(Oc1ccc(Cl)cc1)C(=O)N[C@H]1C2C[C@@H]3C[C@H]1C[C@@](c1nnc(N)[nH]1)(C2)C3,IC50,[1],53 nM
same,remaining at 0.5 h,[3],41%
